Assay results: ChEMBL document CHEMBL4390647, “Efficient click chemistry towards novel 1H-1,2,3-triazole-tethered 4H-chromene-d-glucose conjugates: Design, synthesis and evaluation of in vitro antibacterial, MRSA and antifungal activities” (Eur J Med Chem, 2019)
Converted amounts (≈) assume the structure as drawn.

Experiments:
[1] = tested on: Aspergillus flavus; assay: Antifungal activity against Aspergillus flavus ATCC 64025 after 24 to 48 hrs by broth microdilution method; assay type: functional
[2] = tested on: Candida albicans; assay: Antifungal activity against Candida albicans SUCC 2303 after 24 to 48 hrs by broth microdilution method; assay type: functional
[3] = tested on: Candida albicans; assay: Antifungal activity against Candida albicans ATCC 1912 after 24 to 48 hrs by broth microdilution method; assay type: functional
[4] = tested on: Candida albicans; assay: Antifungal activity against Candida albicans ATCC 1905 after 24 to 48 hrs by broth microdilution method; assay type: functional
[5] = tested on: Candida albicans; assay: Antifungal activity against Candida albicans SUCC 625 after 24 to 48 hrs by broth microdilution method; assay type: functional
[6] = tested on: Saccharomyces cerevisiae; assay: Antifungal activity against Saccharomyces cerevisiae SH 20 after 72 hrs by agar dilution method; assay type: functional; conditions: SH 20, 72 h
In short: (§1)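 Agar dilution on Sabouraud dextrose agar, with compounds at […] to 0.78 μM in twofold steps. Fungal suspensions at 10 CFU/mL as printed were applied to the compound-containing plates. Incubation at 35°C; MIC read after 72 h. Three experiments.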

[7] = tested on: Aspergillus flavus; assay: Antifungal activity against Aspergillus flavus ATCC 204304 measured after 72 hrs by agar dilution method; assay type: functional; conditions: ATCC 204304, 72 h; in short: as §1
[8] = tested on: Pseudomonas aeruginosa; assay: Antibacterial activity against Pseudomonas aeruginosa […] measured after 18 to 20 hrs by microbroth dilution method; assay type: functional
In short: (§2)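 Inoculum from a 4–6-h broth adjusted to 0.5 McFarland, final 5 × 10⁵ CFU/mL. Incubation at 35°C for 18–20 h. MIC taken as the lowest concentration giving complete inhibition of visible growth; three experiments.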

[9] = tested on: Salmonella typhimurium; assay: Antibacterial activity against Salmonella typhimurium ATCC 14028 measured after 18 to 20 hrs by microbroth dilution method; assay type: functional, Salmonella enterica subsp. enterica serovar Typhimurium; conditions: Salmonella enterica; in short: as §2
[10] = tested on: Aspergillus niger; assay: Antifungal activity against Aspergillus niger ATCC 439 measured after 72 hrs by agar dilution method; assay type: functional; conditions: ATCC 439, 72 h; in short: as §1
[11] = tested on: Staphylococcus aureus; assay: Antibacterial activity against Staphylococcus aureus MRSA198 clinical isolate-3 measured after 18 to 20 hrs by microbroth dilution method; assay type: functional; conditions: MRSA198 isolate-3
[12] = tested on: Escherichia coli; assay: Antibacterial activity against Escherichia coli ATCC 25922 measured after 18 to 20 hrs by microbroth dilution method; assay type: functional; in short: as §2
[13] = tested on: Klebsiella pneumoniae; assay: Antibacterial activity against measured after Klebsiella pneumoniae ATCC 4352 measured after 18 to 20 hrs by microbroth dilution method; assay type: functional; in short: as §2
[14] = tested on: Candida albicans; assay: Antifungal activity against Candida albicans ATCC 7754 after 72 hrs by agar dilution method; assay type: functional; conditions: ATCC 7754, 72 h; in short: as §1
[15] = tested on: Staphylococcus aureus; assay: Antibacterial activity against Staphylococcus aureus MRSA198 clinical isolate-2 measured after 18 to 20 hrs by microbroth dilution method; assay type: functional; conditions: MRSA198 isolate-2
[16] = tested on: Bacillus subtilis; assay: Antibacterial activity against Bacillus subtilis ATCC 11774 after 18 to 20 hrs by microbroth dilution method; assay type: functional; in short: as §2
[17] = tested on: Staphylococcus epidermidis; assay: Antibacterial activity against Staphylococcus epidermidis ATCC 12228 after 18 to 20 hrs by microbroth dilution method; assay type: functional; in short: as §2
[18] = tested on: Staphylococcus aureus; assay: Antibacterial activity against Staphylococcus aureus ATCC 11632 after 18 to 20 hrs by microbroth dilution method; assay type: functional; in short: as §2
[19] = tested on: Staphylococcus aureus; assay: Antibacterial activity against Staphylococcus aureus MRSA198 clinical isolate-1 measured after 18 to 20 hrs by microbroth dilution method; assay type: functional; conditions: MRSA198 isolate-1
[20] = Cytotoxicity against mouse RAW264.7 cells assessed as growth inhibition at 50 ug/mL after 120 hrs by MTT assay relative to control; assay type: cell-based; conditions: read-out: GI
In short: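 RAW 264.7 mouse macrophages were seeded at 25,000 cells/well and left to attach overnight. Compound in DMSO was added from a 200× concentrate, in duplicate wells, to a 50 μg/mL test level; DMSO served as control. Exposure 120 h at 37°C in 5% CO₂. MTT (4 mg/mL in PBS) was added for 4 h, formazan dissolved in DMSO, and absorbance read at 560 nm. Viability expressed as % of untreated cells, mean ± SE of at least three independent experiments.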

[21] = tested on: Candida albicans; assay: Antifungal activity against Candida albicans NCIM3471 by standard agar method; assay type: functional
[22] = tested on: Aspergillus niger; assay: Antifungal activity against Aspergillus niger NCIM1196 by standard agar method; assay type: functional
[23] = Antioxidant activity assessed as DPPH radical scavenging activity measured after 30 mins by spectrophotometric method; assay type: functional

Structure (SMILES)	MIC [6] [µM]	MIC [7] [µM]	MIC [8] [µM]	MIC [9] [µM]	MIC [10] [µM]	MIC [11] [µM]	MIC [12] [µM]	MIC [13] [µM]	MIC [14] [µM]	MIC [15] [µM]	MIC [16] [µM]	MIC [17] [µM]	MIC [18] [µM]	MIC [19] [µM]	inhibition at 120 h, 50 ug/mL [20] [%]	also measured
N#CC1=C(N)Oc2ccc3ccccc3c2C1c1ccccc1 (centres undefined)	–	–	–	–	–	–	–	–	–	–	–	–	–	–	–	MIC [1]: > 1 µg/mL; MIC [2]: > 1 µg/mL; MIC [3]: > 1 µg/mL; MIC [4]: > 1 µg/mL; MIC [5]: > 1 µg/mL
CC(=O)OC[C@H]1O[C@@H](n2cc(COc3ccc4c(c3)OC(N)=C(C#N)C4c3ccc(Br)cc3)nn2)[C@H](OC(C)=O)[C@@H](OC(C)=O)[C@@H]1OC(C)=O (some centres undefined)	1.56 (≈ 1.18 µg/mL)	200 (≈ 151 µg/mL)	25 (≈ 18.9 µg/mL)	200 (≈ 151 µg/mL)	3.12 (≈ 2.35 µg/mL)	12.5 (≈ 9.43 µg/mL)	100 (≈ 75.5 µg/mL)	200 (≈ 151 µg/mL)	3.12 (≈ 2.35 µg/mL)	12.5 (≈ 9.43 µg/mL)	200 (≈ 151 µg/mL)	100 (≈ 75.5 µg/mL)	25 (≈ 18.9 µg/mL)	12.5 (≈ 9.43 µg/mL)	25.3	–
COc1cccc(C2C(C#N)=C(N)Oc3cc(OCc4cn([C@@H]5O[C@H](COC(C)=O)[C@@H](OC(C)=O)[C@H](OC(C)=O)[C@H]5OC(C)=O)nn4)ccc32)c1OC (some centres undefined)	200 (≈ 147 µg/mL)	25 (≈ 18.4 µg/mL)	12.5 (≈ 9.2 µg/mL)	12.5 (≈ 9.2 µg/mL)	25 (≈ 18.4 µg/mL)	12.5 (≈ 9.2 µg/mL)	200 (≈ 147 µg/mL)	25 (≈ 18.4 µg/mL)	100 (≈ 73.6 µg/mL)	12.5 (≈ 9.2 µg/mL)	12.5 (≈ 9.2 µg/mL)	25 (≈ 18.4 µg/mL)	12.5 (≈ 9.2 µg/mL)	12.5 (≈ 9.2 µg/mL)	31.1	–
COc1ccccc1C1C(C#N)=C(N)Oc2cc(OCc3cn([C@@H]4O[C@H](COC(C)=O)[C@@H](OC(C)=O)[C@H](OC(C)=O)[C@H]4OC(C)=O)nn3)ccc21 (some centres undefined)	100 (≈ 70.6 µg/mL)	400 (≈ 282 µg/mL)	3.12 (≈ 2.2 µg/mL)	6.25 (≈ 4.41 µg/mL)	1.56 (≈ 1.1 µg/mL)	200 (≈ 141 µg/mL)	400 (≈ 282 µg/mL)	3.12 (≈ 2.2 µg/mL)	200 (≈ 141 µg/mL)	400 (≈ 282 µg/mL)	–	6.25 (≈ 4.41 µg/mL)	50 (≈ 35.3 µg/mL)	400 (≈ 282 µg/mL)	22.1	–
CCOC(=O)c1cc2ccc(OCc3cn(Cc4ccc(F)cc4)nn3)cc2oc1=O	–	–	–	–	–	–	–	–	–	–	–	–	–	–	–	MIC [21]: 12.5 µg/mL (≈ 29.5 µM); MIC [22]: 25 µg/mL (≈ 59 µM)
CC(=O)OC[C@H]1O[C@@H](n2cc(COc3ccc4c(c3)OC(N)=C(C#N)C4c3ccccc3)nn2)[C@H](OC(C)=O)[C@@H](OC(C)=O)[C@@H]1OC(C)=O (some centres undefined)	12.5 (≈ 8.45 µg/mL)	100 (≈ 67.6 µg/mL)	200 (≈ 135 µg/mL)	3.12 (≈ 2.11 µg/mL)	6.25 (≈ 4.22 µg/mL)	200 (≈ 135 µg/mL)	400 (≈ 270 µg/mL)	400 (≈ 270 µg/mL)	100 (≈ 67.6 µg/mL)	400 (≈ 270 µg/mL)	400 (≈ 270 µg/mL)	25 (≈ 16.9 µg/mL)	200 (≈ 135 µg/mL)	400 (≈ 270 µg/mL)	22.9	–
CCOC(=O)c1cc2ccc(OCc3cn(Cc4ccc([N+](=O)[O-])cc4)nn3)cc2oc1=O	–	–	–	–	–	–	–	–	–	–	–	–	–	–	–	IC50 [23]: 15 µg/mL (≈ 33.3 µM)
CC(=O)OC[C@H]1O[C@@H](n2cc(COc3ccc4c(c3)OC(N)=C(C#N)C4c3cccc(Cl)c3)nn2)[C@H](OC(C)=O)[C@@H](OC(C)=O)[C@@H]1OC(C)=O (some centres undefined)	3.12 (≈ 2.22 µg/mL)	200 (≈ 142 µg/mL)	25 (≈ 17.8 µg/mL)	6.25 (≈ 4.44 µg/mL)	12.5 (≈ 8.88 µg/mL)	1.56 (≈ 1.11 µg/mL)	6.25 (≈ 4.44 µg/mL)	3.12 (≈ 2.22 µg/mL)	12.5 (≈ 8.88 µg/mL)	6.25 (≈ 4.44 µg/mL)	6.25 (≈ 4.44 µg/mL)	12.5 (≈ 8.88 µg/mL)	1.56 (≈ 1.11 µg/mL)	3.12 (≈ 2.22 µg/mL)	17.2	–
COc1ccc(C2C(C#N)=C(N)Oc3cc(OCc4cn([C@@H]5O[C@H](COC(C)=O)[C@@H](OC(C)=O)[C@H](OC(C)=O)[C@H]5OC(C)=O)nn4)ccc32)cc1OC (some centres undefined)	25 (≈ 18.4 µg/mL)	3.12 (≈ 2.3 µg/mL)	12.5 (≈ 9.2 µg/mL)	400 (≈ 294 µg/mL)	200 (≈ 147 µg/mL)	50 (≈ 36.8 µg/mL)	6.25 (≈ 4.6 µg/mL)	25 (≈ 18.4 µg/mL)	6.25 (≈ 4.6 µg/mL)	50 (≈ 36.8 µg/mL)	25 (≈ 18.4 µg/mL)	1.56 (≈ 1.15 µg/mL)	25 (≈ 18.4 µg/mL)	25 (≈ 18.4 µg/mL)	21.9	–
CC(=O)OC[C@H]1O[C@@H](n2cc(COc3ccc4c(c3)OC(N)=C(C#N)C4c3ccc(Cl)cc3)nn2)[C@H](OC(C)=O)[C@@H](OC(C)=O)[C@@H]1OC(C)=O (some centres undefined)	1.56 (≈ 1.11 µg/mL)	25 (≈ 17.8 µg/mL)	3.12 (≈ 2.22 µg/mL)	12.5 (≈ 8.88 µg/mL)	50 (≈ 35.5 µg/mL)	100 (≈ 71 µg/mL)	1.56 (≈ 1.11 µg/mL)	12.5 (≈ 8.88 µg/mL)	6.25 (≈ 4.44 µg/mL)	200 (≈ 142 µg/mL)	400 (≈ 284 µg/mL)	200 (≈ 142 µg/mL)	50 (≈ 35.5 µg/mL)	200 (≈ 142 µg/mL)	25.1	–
Cc1cc(C(C)(C)C)c(O)c(C(C)(C)C)c1 [BUTYLATED HYDROXYTOLUENE]	–	–	–	–	–	–	–	–	–	–	–	–	–	–	–	IC50 [23]: 16.47 µg/mL (≈ 74.7 µM)
OC(Cn1cncn1)(Cn1cncn1)c1ccc(F)cc1F [FLUCONAZOLE]	0.78 (≈ 0.239 µg/mL)	0.78 (≈ 0.239 µg/mL)	–	–	1.56 (≈ 0.478 µg/mL)	–	–	–	0.78 (≈ 0.239 µg/mL)	–	–	–	–	–	–	MIC [21]: 12.5 µg/mL (≈ 40.8 µM); MIC [22]: 12.5 µg/mL (≈ 40.8 µM)
